PglD inh: PglD (C. jejuni) enzyme inhibition | hit rate 0.098% among 360,000 | purified PglD enzyme, DTNB colorimetric CoA detection | inhibition, % at 12.5 µM; in the data active = inhibition above about 16%, passing the limit was not always enough; inconclusive = no clear call, values can overlap the other calls
Statin myotox sup: protects C2C12 myotubes from simvastatin toxicity. ATP luminescence, 48 h; scaled: DMSO 0, geranylgeraniol control 100. rescue of ATP level, % at 7.49 µM. hit rate 0.78% among 330,000;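 active = mean ATP rescue above about 67%, or every replicate alone reaching that limit, limit read from the data, passing the limit was not always enough; inconclusive = no clear call, values can overlap the other calls; inactive = mean under the limit and some replicate under it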;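 note: myotubes were challenged with 10 µM simvastatin during compound exposure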
E-sel inducer: induces E-selectin expression in human endothelial cells | P16581 | HUVEC E-selectin immunofluorescence imaging; normalized: neutral wells 0, TNF-alpha wells 100 | activation, % at 7.58 µM | hit rate 0.37% among 260,000;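 active = mean E-selectin-positive cell signal at least 10% of the positive control, reached in at least 60% of replicates, without over 20% cell loss; inconclusive = no rule given, readout overlaps actives, possibly toxicity-flagged; inactive = the rest, including those meeting only one limit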
Target sequence (P16581 whole entry, looked up): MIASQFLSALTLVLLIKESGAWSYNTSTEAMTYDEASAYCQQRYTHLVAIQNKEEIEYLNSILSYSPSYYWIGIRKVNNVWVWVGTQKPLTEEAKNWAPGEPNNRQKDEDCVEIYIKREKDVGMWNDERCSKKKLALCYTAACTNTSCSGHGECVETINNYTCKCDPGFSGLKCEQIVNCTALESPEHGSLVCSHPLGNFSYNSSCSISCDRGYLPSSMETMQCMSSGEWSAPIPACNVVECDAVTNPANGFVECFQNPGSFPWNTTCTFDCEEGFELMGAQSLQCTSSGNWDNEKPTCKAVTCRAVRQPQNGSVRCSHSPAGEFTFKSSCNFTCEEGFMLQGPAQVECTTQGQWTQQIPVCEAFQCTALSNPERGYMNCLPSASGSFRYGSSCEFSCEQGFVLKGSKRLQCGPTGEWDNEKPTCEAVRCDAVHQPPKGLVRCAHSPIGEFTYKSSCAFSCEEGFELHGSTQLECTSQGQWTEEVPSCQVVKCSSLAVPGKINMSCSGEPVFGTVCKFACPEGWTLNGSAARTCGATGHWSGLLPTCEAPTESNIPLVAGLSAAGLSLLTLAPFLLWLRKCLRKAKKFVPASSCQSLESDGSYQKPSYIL
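Material: HUVEC primary endothelial cells; Amount: 3,000 cells per well; Dosing: single concentration; Medium: EGM-2 growth medium on 0.1% gelatin-coated wells; Read-out basis: percent E-selectin-positive cells; Signal: immunofluorescence imaging; Control set: TNF-alpha, DMSO.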
DENV2 CPE rescue: inhibitors of DENV2 cytopathic effect. DENV2-infected cells, cytopathic effect rescue, plate reader. CPE inhibition, % at 9.99 µM. hit rate 1.7% among 350,000. AID 651640; in the data active = CPE inhibition above about 20%, passing the limit was not always enough; inconclusive = no clear call, values can overlap the other calls; tested in BHK-21 cells
XiGFP reactiv: activators of X-chromosome reactivation in mouse fibroblasts; hit rate 0.055% among 360,000; XiGFP mouse fibroblasts, % GFP-positive cells imaging, 3 d; cells co-treated with 5-aza-dC sensitizer; scaled so ellipticine positive control = 100%; activation, % at 7.58 µM;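 active = mean normalized replicate activation at least 10% and every replicate at or above 10%; inconclusive = only one of the two criteria met; inactive = mean below 10% and not all replicates reach 10%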
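Assay system: SV40-immortalized XiGFP fibroblast cells, line 68-5-11; buffer or medium: DMEM plus 5-aza-dC sensitizer; compound: one concentration, pinned; timing: compounds 3 days, fix/stain 15 min at room temperature; benchmarks: positive control ellipticine, 6 µM final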
FGF22 binding: FGF22 (human) thermal shift binding; AID 651658; recombinant FGF22 thermal shift, SYPRO orange fluorescence; percent of sucrose octasulfate shift, DMSO zero; hit rate 1.5% among 340,000; activity (Tm shift, normalised), % at 9.99 µM;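 active = mean Tm shift, scaled 0 neutral to 100 positive control, at about 1.3% or above, every replicate too, limit read from the data; inconclusive = no clear call, values can overlap the other calls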
Target sequence (Q9HCT0 whole entry, looked up): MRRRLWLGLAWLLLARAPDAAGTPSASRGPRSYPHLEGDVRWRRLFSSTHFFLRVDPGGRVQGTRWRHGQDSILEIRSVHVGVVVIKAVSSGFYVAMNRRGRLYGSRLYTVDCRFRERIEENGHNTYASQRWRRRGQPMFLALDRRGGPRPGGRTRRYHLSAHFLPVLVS
Of the large screens only hits and unclear results are named; the others gave an inactive call; ! = not active in a repeat. This is a sample that favours compounds with a hit; in the whole collection about 3.3% have one here.

CO[C@@H]1CN(C)C(=O)c2cc(NC(=O)c3cnccn3)ccc2OC[C@H](C)N(CC2CC2)C[C@@H]1C	none (no result: PglD inh, Statin myotox sup)
CCOc1ccc(CCN2C(=O)C(=O)N([C@@H](CC(C)C)CN3CCC[C@H]3CN3C(=O)C(=O)NC[C@@H]3Cc3ccc(O)cc3)C[C@@H]2Cc2ccccc2)cc1	FGF22 binding 43 (no result: PglD inh, Statin myotox sup)
O=C(CN(Cc1ccco1)C(=O)c1ccc(N2CCCC2=O)cc1)Nc1ccccc1C(F)(F)F	none (no result: PglD inh, Statin myotox sup)
COC(=O)c1cc([N+](=O)[O-])c(-n2cncn2)c([N+](=O)[O-])c1	FGF22 binding 43 (no result: PglD inh, Statin myotox sup)
COc1ccc(S(=O)(=O)N(C)C[C@@H]2Oc3ccc(NS(=O)(=O)c4cn(C)cn4)cc3CC(=O)N([C@@H](C)CO)C[C@@H]2C)cc1	none
Cc1noc2ncnc(Sc3ccc(Cl)cc3)c12	Statin myotox sup 134 (no result: E-sel inducer, DENV2 CPE rescue, XiGFP reactiv, FGF22 binding)
Cc1c(NC(=O)c2ccc([N+](=O)[O-])o2)cccc1-c1nc2ncccc2o1	Statin myotox sup 107
C[C@H]1CN([C@@H](C)CO)C(=O)Cc2cc(NC(=O)c3ccncc3)ccc2O[C@H]1CN(C)Cc1ccc(C(=O)Nc2ccccc2N)cc1	E-sel inducer inconclusive, DENV2 CPE rescue 58
O=C(C1CC1)N1CC(=O)N2[C@@H](CO)[C@H](c3ccc(C#CCc4ccccc4)cc3)[C@@H]2C1	DENV2 CPE rescue 44.8 (no result: PglD inh, Statin myotox sup, FGF22 binding)
N#CCC(=O)Nc1cc(C(F)(F)F)ccc1N1CCOCC1	none (no result: PglD inh, Statin myotox sup)
CC(C)(C)OC(=O)N[C@H]1C=C[C@@H](CC(=O)OCC(F)(F)F)C1	DENV2 CPE rescue 36 (no result: PglD inh, Statin myotox sup)
COc1cccc(NC(=O)N(C)C[C@@H]2OCc3cn(nn3)CCCC(=O)N([C@@H](C)CO)C[C@@H]2C)c1	none (no result: PglD inh, DENV2 CPE rescue, FGF22 binding)
COc1ccc(C(c2sc3ncnn3c2O)N2CCN(c3ccccc3F)CC2)cc1OC (configuration not stated)	none
c1cnc2ccc(C(c3nnnn3C3CCCC3)N3CCN(c4nc5ccccc5s4)CC3)cc2c1 (configuration not stated)	Statin myotox sup 122 (no result: E-sel inducer, DENV2 CPE rescue, XiGFP reactiv, FGF22 binding)
O=C(O)C1=C[C@H](C2CC2)C[C@H](OCc2ccc(CO)cc2)O1	DENV2 CPE rescue 22!
C[C@@H]1CN([C@H](C)CO)C(=O)c2cccc(NC(=O)c3ccncc3)c2O[C@@H]1CN(C)S(=O)(=O)c1cccs1	DENV2 CPE rescue 26
O=C(CN(Cc1cccs1)C(=O)CNS(=O)(=O)c1ccccc1)NCc1ccco1	none (no result: E-sel inducer, DENV2 CPE rescue, XiGFP reactiv, FGF22 binding)
CCCCCn1ccc(=N)cc1	none (no result: E-sel inducer, DENV2 CPE rescue, XiGFP reactiv, FGF22 binding)
O=C(C[C@@H]1C[C@H]2c3cc(NC(=O)NC4CCCCC4)ccc3O[C@H]2[C@H](CO)O1)NCCc1ccccc1	none
O=C(NCc1ccccc1)C(c1ccc(C(F)(F)F)cc1)n1c(=O)c(-c2cc3ccccc3[nH]2)nc2ccccc21 (configuration not stated)	DENV2 CPE rescue 38 (no result: PglD inh, Statin myotox sup)
COCc1cc(C)nc(N2CCN(Cc3ccccc3)CC2)c1C#N	Statin myotox sup 106 (no result: E-sel inducer, DENV2 CPE rescue, XiGFP reactiv, FGF22 binding)
CCCN1[C@@H]2c3ccc(/C=C/c4ccccc4)c(=O)n3C[C@@H]2[C@@H](CO)[C@@H]1C(=O)N1CCOCC1	none
Cc1ccc(S(=O)(=O)Nc2ccc3c(c2)C(=O)N([C@@H](C)CO)C[C@H](C)[C@@H](CN(C)C(=O)NC2CCCCC2)O3)cc1	none
C[C@@H]1CCCCO[C@@H](CN(C)C(=O)c2ccccc2)[C@H](C)CN([C@H](C)CO)C(=O)c2cc(NC(=O)Nc3cccc4ccccc34)ccc2O1	none (no result: Statin myotox sup)
OCCN(CC(O)COc1ccccc1)CC(O)Cn1ccc2ccccc21 (configuration not stated)	none (no result: E-sel inducer)
C[C@H](O)C#Cc1cnc2c(c1)C(=O)N([C@H](C)CO)C[C@H](C)[C@H](CN(C)Cc1ccc(-c3ccccc3)cc1)O2	none
C[C@@H]1CN([C@H](C)CO)C(=O)c2cc(NC(=O)CCN3CCOCC3)ccc2O[C@@H]1CN(C)S(C)(=O)=O	none
O=C(C[C@@H]1C[C@H]2c3cc(NC(=O)NC4CCCCC4)ccc3O[C@H]2[C@H](CO)O1)NCc1cccnc1	none
C[C@H](CO)N1C[C@H](C)[C@@H](CN(C)S(=O)(=O)c2cccs2)Oc2c(NC(=O)c3ccncc3)cccc2C1=O	none
CCOC(=O)C1=CC[C@H]2c3c(c4ccc(OC)cc4n3C)C(=O)C1N2S(=O)(=O)c1ccc(C)cc1	DENV2 CPE rescue 31.1
CCCCn1nc2cc(C(=O)NCc3ccc(C(F)(F)F)cc3C(F)(F)F)ccc2c1OCC	Statin myotox sup 83
CC=Cc1ccc2n(c1=O)C[C@@H]1[C@@H](CO)[C@H](C(=O)NCCC)[C@H]2N1C(=O)Nc1cc(F)ccc1F (mixture of isomers)	none
C[C@@H](NC(=O)C[C@H]1CC[C@@H]2[C@H](COC[C@H](O)CN2C(=O)Nc2cc(Cl)cc(Cl)c2)O1)c1ccccc1	none
CCC(=O)N1C[C@H](C)[C@H](OC)CN(C)C(=O)c2cc(NC(=O)COC)ccc2OC[C@H]1C	DENV2 CPE rescue 21
CCc1ccc(C(=O)NNC(=O)c2c(CC)noc2C)cc1	DENV2 CPE rescue 37
C[C@@H]1CN([C@H](C)CO)C(=O)CCCn2nncc2CO[C@@H]1CN(C)Cc1ccccc1C(=O)O	none
O=C(CCN1CCCCC1)NCC[C@@H]1CC[C@H](NC(=O)Cc2cccnc2)[C@@H](CO)O1	none (no result: PglD inh)
O=C(CSc1nc2ccccc2[nH]1)Nc1cccc(S(=O)(=O)N2CCOCC2)c1	FGF22 binding 1.8 (no result: E-sel inducer)
COc1ccc(C(=O)NC(C)Cc2c[nH]c3ccccc23)cc1 (configuration not stated)	FGF22 binding 43.2 (no result: PglD inh)
CCC(C(=O)Nc1cc(Cl)ccc1OC)c1ccccc1 (configuration not stated)	FGF22 binding 43 (no result: PglD inh, Statin myotox sup, E-sel inducer, DENV2 CPE rescue)
CO[C@@H]1CC[C@@H]2CCN(C)C(=O)[C@@H](C)CN(C)C(=O)c3cccc(C#N)c3OC[C@@H]1O2	none
CO[C@H]1CN(C)C(=O)c2ccc(NC(=O)C3CC3)cc2OC[C@@H](C)N(Cc2ccc(F)cc2)C[C@H]1C	none
Cc1cc(NC(=O)CCc2c[nH]c3ccccc23)ccc1Oc1cccnc1	none (no result: PglD inh, Statin myotox sup)
CCCCCCC1(C)NC(=S)N(c2ccccc2)N1 (configuration not stated)	none (no result: PglD inh, Statin myotox sup, E-sel inducer)
Cn1ccs/c1=N\C(=O)Nc1cccc(Cl)c1	FGF22 binding 42.9 (no result: PglD inh, Statin myotox sup, E-sel inducer)
CCn1c(CSc2nc3ccccc3[nH]2)n[nH]c1=S	Statin myotox sup 101 (no result: E-sel inducer, XiGFP reactiv)
Clc1ccc(C[n+]2csc3ccccc32)cc1	none (no result: PglD inh, Statin myotox sup)
CCC(=O)N(C)C[C@@H]1Oc2cc(-c3ccccc3C)ccc2S(=O)(=O)N([C@@H](C)CO)C[C@@H]1C	none

Screens: PubChem, Broad Institute
